Compound activity as filed in PubChem BioAssay.
The full list was thinned out, with hits kept by preference.
KDM4C inh: blocks human GASC-1 (KDM4C) demethylase activity; Q9H3R0; GST-KDM4C 2-372, H3K9me3 peptide, LANCE TR-FRET; inhibition, % at 12.5 µM; 96,000 tested, 0.15% active; AID 720574;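 active = mean replicate inhibition above about 25%, with at least 55% of replicates also reaching it, limit read from the data, passing the limit was not always enough; inconclusive = only one of those two conditions met; inactive = neither condition met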
Target sequence (Q9H3R0 2-372 limits assumed): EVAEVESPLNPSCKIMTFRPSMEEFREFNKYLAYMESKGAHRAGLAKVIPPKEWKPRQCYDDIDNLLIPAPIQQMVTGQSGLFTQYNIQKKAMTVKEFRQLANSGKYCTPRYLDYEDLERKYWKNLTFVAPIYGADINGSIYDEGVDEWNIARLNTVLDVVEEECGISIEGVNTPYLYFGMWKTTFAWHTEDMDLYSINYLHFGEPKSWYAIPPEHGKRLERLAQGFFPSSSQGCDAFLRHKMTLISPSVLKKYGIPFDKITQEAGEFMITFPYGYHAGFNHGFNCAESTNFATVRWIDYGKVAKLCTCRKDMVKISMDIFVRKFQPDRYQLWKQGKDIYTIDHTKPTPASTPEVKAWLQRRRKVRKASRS
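Material: N-terminal GST-fused human GASC-1 (KDM4C) fragment, residues 2-372. Input: 10 nM enzyme. Incubation: enzyme reaction 30 min, then detection 60 min, both room temperature. Doses: one test concentration per compound. Read-out basis: inhibition from TR-FRET ratio decrease. Detection: LANCE TR-FRET, excitation 340 nm, emissions 618 and 671 nm.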
T cruzi growth-1: inhibitors of T. cruzi proliferation. 77,000 tested, 5.9% active. inhibition, % at 8.34 µM. T. cruzi beta-gal in NIH3T3, GalScreen luminescence, 90 h. AID 624255;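 active = mean inhibition above about 93%, with at least 55% of replicates each passing it, limit read from the data, passing the limit was not always enough; inconclusive = only one of those two conditions holds; inactive = neither condition holds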
IDH1 R132H inh: IDH1 R132H (human) inhibition; O75874; IDH1 R132H reductase, diaphorase/resazurin fluorescence, 60 min; inhibition, % at 10 µM; 70,000 tested, 0.18% active; in the data active = inhibition above about 34%; inconclusive = no clear call, values can overlap the other calls; inactive = below about 11%;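 note: 0% = DMSO and 100% = no enzyme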
T cruzi growth-2: Trypanosoma cruzi proliferation inhibition; shares compounds with T cruzi growth-1; T. cruzi beta-gal in NIH3T3, GalScreen luminescence, 90 h; inhibition, % at 8.35 µM; 5,600 tested, 72% active; AID 651739;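 active = mean replicate inhibition above about 95% and at least 55% of replicates individually reaching it, limit read from the data; inconclusive = only one of the two criteria is met; inactive = neither criterion is met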
T cruzi growth-3: Trypanosoma cruzi proliferation inhibition | shares compounds with T cruzi growth-1 | T. cruzi beta-gal in NIH3T3, GalScreen luminescence, 90 h | inhibition, % at 2.09 µM | 5,600 tested, 21% active | AID 651740;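 active = mean inhibition above about 95%, with at least 55% of replicates also reaching it, limit read from the data; inconclusive = meets just one of the two conditions; inactive = meets neither condition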;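 note: plate controls were neutral control median for no effect and positive control median for full effect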
3T3 cytotox: NIH/3T3 (mouse) viability loss; shares compounds with T cruzi growth-1; NIH/3T3 viability, CellTiter-Glo ATP luminescence, 90 h; cytotoxicity (signal decrease), % at 8.35 µM; 5,600 tested, 14% active; AID 651742;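 active = mean signal decrease across replicates above about 35% based on untreated-well scatter, with enough replicates individually passing, limit read from the data; inconclusive = no rule stated though some were filed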;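 note: 0% = median of neutral control wells and 100% = median of positive control wells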
3T3 cytotox 2: cytotoxicity in mouse NIH/3T3 fibroblasts; shares compounds with T cruzi growth-1; NIH/3T3 viability, CellTiter-Glo ATP luminescence, 90 h; inhibition, % at 24.9 µM; 5,600 tested, 56% active;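 active = mean loss of cell viability signal at or above a set limit, and enough replicates individually reaching it; inconclusive = meets only the mean limit or only the replicate share; inactive = meets neither condition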;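 note: 0% = median of neutral control wells and 100% = median of positive control wells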
* = called active by the depositor; ? = inconclusive; . = no result given.

SMILES | KDM4C inh | T cruzi growth-1 | IDH1 R132H inh | T cruzi growth-2 | T cruzi growth-3 | 3T3 cytotox | 3T3 cytotox 2
O=C(C[C@H]1CC[C@@H]2[C@H](COC[C@H](O)CN2S(=O)(=O)c2ccccc2)O1)Nc1ccc(-c2ccccc2)cc1 | -2 | 88 | . | . | . | . | .
C/C=C/c1ccccc1[C@H]1[C@@H](CO)N(C(=O)Nc2ccccc2F)[C@H]1C#N | -1 | . | . | . | . | . | .
Cc1ccccc1S(=O)(=O)N1CC[C@@H]2[C@@H](CO)Nc3ccc(-c4cccc(C#N)c4)cc3[C@@H]21 | -2 | 33 | . | . | . | . | .
C[C@@H]1CCCCO[C@H](CN(C)C(=O)Nc2ccc(C(F)(F)F)cc2)[C@H](C)CN([C@@H](C)CO)C(=O)c2cc(NS(=O)(=O)c3ccccc3)ccc2O1 | 0 | 77 | 0 | . | . | . | .
CS(=O)(=O)N1CCCCN2[C@H](C1)[C@H](c1ccc(C#Cc3ccccn3)cc1)[C@@H]2CO | 1 | 112* | . | 96* | 39 | 5 | -6
C=CCn1c2ccccc2c2nnc(SCC(=O)c3ccc(C)cc3)nc21 | . | . | 0 | . | . | . | .
CCCC#Cc1ccc([C@H]2[C@H]3CN(CC4CC4)CCCCN3[C@H]2CO)cc1 | -1 | 48 | . | . | . | . | .
CCCC#Cc1cnc2c(c1)C(=O)N([C@@H](C)CO)C[C@@H](C)[C@H](CN(C)C(=O)Nc1ccccc1F)O2 | -2 | ? | . | 115* | 89 | -5 | 39*
C[C@H]1CN([C@@H](C)CO)S(=O)(=O)c2ccc(C#Cc3ccccn3)cc2O[C@H]1CN(C)Cc1cccc(F)c1 | 2 | 125* | -4 | 108* | 83 | -10 | -13
C[C@H]1CCCCO[C@H](CN(C)C(=O)Nc2cccc3ccccc23)[C@@H](C)CN([C@@H](C)CO)C(=O)c2cc(NS(=O)(=O)c3cccs3)ccc2O1 | 0 | 102* | . | 93 | 66 | -10 | -3
COc1cc(/C=N/NC(=O)c2ccccc2O)c([N+](=O)[O-])cc1OC | . | . | 0 | . | . | . | .
C[C@@H]1CN([C@H](C)CO)C(=O)c2cccc(NC(=O)c3ccncc3)c2O[C@H]1CN(C)Cc1ccncc1 | 0 | 80 | 2 | . | . | . | .
CCOC(=O)c1cnc2c(C)c(C)ccc2c1NCCN(C)C | . | . | 0 | . | . | . | .
Cc1ccc(S(=O)(=O)Nc2ccc3c(c2)C(=O)N([C@@H](C)CO)C[C@@H](C)[C@@H](CN(C)C(=O)Nc2ccc(C(F)(F)F)cc2)OCCCC[C@@H](C)O3)cc1 | -1 | 98* | 2 | 104* | 112* | 22 | 13
C[C@@H]1CCCCO[C@H](CN(C)S(=O)(=O)c2ccc(F)cc2)[C@H](C)CN([C@@H](C)CO)C(=O)c2cc(NC(=O)CCCN(C)C)ccc2O1 | 2 | 7 | 0 | . | . | . | .
C[C@H](CO)N1C[C@H](C)[C@H](CN(C)Cc2cccnc2)Oc2cc(-c3ccncc3)ccc2S1(=O)=O | . | 71 | 26 | . | . | . | .
COc1cc(NC(=O)COc2ccc(Cl)cc2Cl)c2ncccc2c1 | . | . | -1 | . | . | . | .
O=S(=O)(c1ccc(F)cc1)N1CCCCN2[C@H](CO)[C@@H](c3ccc(-c4ccccc4F)cc3)[C@H]2C1 | . | 85 | . | . | . | . | .
O=C(CCO[C@@H]1O[C@H](CO)[C@@H](O)[C@H](O)[C@H]1O)c1ccc(O)cc1 | . | . | 0 | . | . | . | .
Cc1ccc(S(=O)(=O)Nc2ccc3c(c2)C(=O)N([C@@H](C)CO)C[C@@H](C)[C@H](CN(C)S(=O)(=O)c2ccccc2)OCCCC[C@H](C)O3)cc1 | 0 | 57 | . | . | . | . | .
C[C@@H]1CN([C@@H](C)CO)S(=O)(=O)c2ccc(C#CC3CC3)cc2O[C@H]1CN(C)C(=O)Nc1cc(F)ccc1F | 0 | 104* | . | 106* | 71 | 38* | 33*
COc1ccc(S(=O)(=O)N(C)CC(=O)Nc2cc(Cl)c(Cl)cc2Cl)cc1 | . | . | 0 | . | . | . | .
CCc1cnc(N2[C@H](C#N)[C@@H](c3ccc(C4=CCCC4)cc3)[C@@H]2CO)s1 | 4 | 86 | . | . | . | . | .
C[C@@H]1CCCCO[C@H](CN(C)Cc2ccc(C(F)(F)F)cc2)[C@@H](C)CN([C@@H](C)CO)C(=O)c2cc(NC(=O)Nc3ccc(F)cc3)ccc2O1 | -1 | 93 | -4 | . | . | . | .
COc1ccccc1-c1cnc2c(c1)C(=O)N([C@H](C)CO)C[C@@H](C)[C@H](CN(C)C(C)=O)O2 | -2 | 9 | -1 | . | . | . | .
SMILES | KDM4C inh | T cruzi growth-1 | IDH1 R132H inh | T cruzi growth-2 | T cruzi growth-3 | 3T3 cytotox | 3T3 cytotox 2
Cc1ccc(-c2ccc3c(c2)O[C@H](CN(C)C(=O)C2CCC2)[C@@H](C)CN([C@@H](C)CO)S3(=O)=O)cc1 | 1 | 67 | . | . | . | . | .
CC(C)CC#Cc1ccc2c(c1)O[C@@H](CN(C)CC1CC1)[C@@H](C)CN([C@H](C)CO)S2(=O)=O | 3 | 107* | -3 | 105* | 52 | 38* | 103*
CC(NS(=O)(=O)c1cc(Cl)ccc1Cl)C(=O)Nc1cccc([N+](=O)[O-])c1 (stereo unspecified) | . | . | 0 | . | . | . | .
COCC#Cc1ccc([C@@H]2[C@H]3CN(C(=O)CN(C)C)CCCCN3[C@H]2CO)cc1 | 2 | 109* | . | ? | 13 | -12 | 6
Cc1cccc(OCC(=O)Nc2ccc(Cl)c(-c3nc4ccc(C)cc4o3)c2)c1 | . | . | 0 | . | . | . | .
Cc1cccc(S(=O)(=O)N2CCCCN3[C@H](CO)[C@H](c4ccc(-c5ccccc5)cc4)[C@@H]3C2)c1 | . | 116* | . | 98* | 80 | -10 | 51*
Cc1ccc(-c2ccc([C@@H]3[C@H]4CN(C(=O)Nc5cccc(F)c5)CCCCN4[C@H]3CO)cc2)cc1 | -2 | 99* | . | 100* | 108* | 47* | 104*
COc1cccc(-c2ccc3c(c2)O[C@H](CN(C)Cc2cccnc2)[C@H](C)CN([C@H](C)CO)S3(=O)=O)c1 | 0 | 112* | 0 | 97* | 64 | 54* | 64*
CS(=O)(=O)N1[C@H](C#N)[C@H](c2ccc(C#CC3CCCC3)cc2)[C@@H]1CO | -3 | 99* | . | 103* | 89 | 20 | 35*
O=C(CCCCCCC(=O)N/N=C/c1ccoc1)NO | . | . | 0 | . | . | . | .
O=S(=O)(c1ccccc1F)N1CCCCN2[C@H](C1)[C@@H](c1ccc(-c3ccccc3)cc1)[C@@H]2CO | . | 69 | . | . | . | . | .
C[C@H]1CCCCO[C@H](CN(C)C(=O)Nc2ccc(C(F)(F)F)cc2)[C@@H](C)CN([C@@H](C)CO)C(=O)c2cc(N(C)C)ccc2O1 | 0 | 99* | . | 100* | 48 | -28 | -6
OC[C@H]1[C@@H](c2ccc(-c3ccc(F)cc3)cc2)[C@H]2CN(CCC(F)(F)F)CCCCN21 | -2 | 102* | . | 103* | 81 | 57* | 105*
OC[C@H]1[C@@H](c2ccc(C#CC3(O)CCCC3)cc2)[C@@H]2CN(Cc3cccnc3)CCCCN12 | -1 | 114* | . | 73 | 3 | 4 | ?
C[C@@H]1CN([C@H](C)CO)S(=O)(=O)c2ccc(C#Cc3ccncc3)cc2O[C@@H]1CN(C)C(=O)Nc1ccc2c(c1)OCO2 | 4 | 25 | . | . | . | . | .
